{"source": "paper PMC7175782", "about": "(Bioconjugate chemistry, 2018)", "tested_on": "TAR RNA", "assay": "Direct binding of ligands to TAR by ESI-MS under nondenaturing conditions", "design": "species or system HIV-1", "settings": "1 μM TAR, 10 μM ligand (1:10), 150 mM ammonium acetate", "summary_of_the_method": "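Nondenaturing ESI-MS of HIV-1 TAR RNA (1 μM) mixed with test compound (10 μM, 1:10 molar ratio) in 150 mM ammonium acetate. Species assigned from monoisotopic masses. Free and bound RNA were quantified from relative abundances, expressed as percentages and compared to assess binding.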"}
{"smiles": "CC(NC(=O)C(N)CCCN)C(=O)Nc1ccc2c(c1)C(=O)c1ccc(NC(=O)C(C)NC(=O)C(N)CCCN)cc1C2=O.O=C(O)C(F)(F)F.O=C(O)C(F)(F)F.O=C(O)C(F)(F)F.O=C(O)C(F)(F)F", "note": "[D-4g, N,N ′-(1,1′-(9,10-Dioxo-9,10-dihydroanthracene-2,6-diyl)-bis(azanediyl)bis(1-oxo-propane-2,1-diyl))bis(2,5-diaminopentanamide)-tetra-trifluoroacetate]", "values": [{"measurement": "binding stoichiometry of TAR complexes (ligand:TAR)", "result": "up to 3 equiv of ligand"}]}
{"smiles": "C[C@H](NC(=O)C(N)CCCCN)C(=O)Nc1ccc2c(c1)C(=O)c1ccc(NC(=O)[C@H](C)NC(=O)C(N)CCCCN)cc1C2=O.O=C(O)C(F)(F)F.O=C(O)C(F)(F)F.O=C(O)C(F)(F)F.O=C(O)C(F)(F)F", "note": "(stereo partly drawn) [D-4h, N,N′-(2S,2′S)-1,1′-(9,10-Dioxo-9,10-dihydro-anthracene-2,6-diyl)bis(azanediyl)-bis(1-oxopropane-2,1-diyl)bis(2,6-diaminohexanamide)-tetra-trifluoroacetate]", "values": [{"measurement": "binding stoichiometry of TAR complexes (ligand:TAR)", "result": "up to 4 equiv of ligand"}]}
